Consider two substances from ChEMBL document CHEMBL4007441, “Novel Design of Heptad Amphiphiles To Enhance Cell Selectivity, Salt Resistance, Antibiofilm Properties and Their Membrane-Disruptive Mechanism” (J Med Chem, 2017).

Calls of active or inactive are those of the source. The calls are words filed in the database; no cut-off is given here.

The subject of assay [1] is Pseudomonas aeruginosa. In words: Antibacterial activity against Pseudomonas aeruginosa 21328 clinical isolate after 18 hrs by broth microdilution method. The note with it: Pseudomonas aeruginosa, 21328, 18 h. The assay is classed as functional.
Assay [2] deals with RAW264.7. Nature of the assay: Downregulation of LPS-induced TNF-alpha mRNA expression in mouse RAW264.7 cells at 10 mg/L after 18 hrs by real-time PCR analysis. The assay is classed as functional, cell-based. Summed up: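 qRT-PCR: RAW264.7 cells were stimulated with LPS (100 ng/mL) with or without peptide at 10 mg/L for 18 h at 37 °C. Total RNA was taken up with TRIzol. Transcript levels were normalized to GAPDH and expressed as fold change versus untreated cells. Three experiments, triplicates each.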
Background: In qPCR the cycle at which signal appears reflects the starting amount.

For assay [3], the system named is Pseudomonas aeruginosa. Nature of the assay: Antibacterial activity against Pseudomonas aeruginosa CICC 10419 after 18 hrs by broth microdilution method. The assay is classed as functional. The note with it: CICC 10419, 18 h. Put shortly:
(§1)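 Broth microdilution in Mueller-Hinton broth. Exponential-phase bacteria (37 °C, 220 rpm shaking) were diluted to about 1 × 10^6 CFU/mL and mixed 1:1 with two-fold serial peptide dilutions. MIC is the lowest concentration with no visible turbidity after 18 h at 37 °C. Controls were uninoculated MHB and untreated culture. Run at least three times, two replicates each.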
(In general: Broth dilution looks for growth in wells or tubes with falling amounts of substance.)

Assay [4] concerns RAW264.7. Nature of the assay: Inhibition of LPS-induced TLR4 negative regulation in mouse RAW264.7 cells at 10 mg/L after 18 hrs by Western blot analysis. In kind it is functional, cell-based. Summed up:
(§2)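 Western blot of RAW264.7 lysates after 18 h with LPS at 100 ng/mL, with or without peptide at 10 mg/L. Lysates were run on 8% or 12% SDS-PAGE, transferred to PVDF and blocked in 5% milk/TBST. Primary antibodies were applied at 4 °C overnight, then HRP secondary and ECL detection. β-actin was the loading control.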
(Immunoblotting shows a protein as a band on a membrane.)

Assay [5] relates to RAW264.7. In words: Inhibition of LPS-induced IkappaB-alpha protein degradation in mouse RAW264.7 cells at 10 mg/L after 18 hrs by Western blot analysis. The assay is classed as functional, cell-based. Summed up:
as §2

Assay [6] has as its system RAW264.7. In words: Inhibition of LPS-induced iNOS expression in mouse RAW264.7 cells at 10 mg/L after 18 hrs by Western blot analysis. The assay is classed as functional, cell-based. Summed up: as §2
Assay [7] has as its system Pseudomonas aeruginosa. Nature of the assay: Antibacterial activity against ceftazidime-resistant Pseudomonas aeruginosa 11431 after 18 hrs by broth microdilution method. In kind it is functional. Particulars: Pseudomonas aeruginosa, 11431, 18 h. Summed up: as §1
The test system of assay [8] is Pseudomonas aeruginosa. Nature of the assay: Antibacterial activity against Pseudomonas aeruginosa ATCC 27853 assessed as induction of outer membrane permeabilization by measuring NPN uptake by spectrofluorophotometric analysis. The assay is classed as functional. Put shortly: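 Exponential-phase cells were washed in HEPES pH 7.4 with 5 mM glucose and diluted to about 10^5 CFU/mL. NPN was added at 10 µM final, then peptide at varying concentrations. Fluorescence (ex 350/em 420 nm) was followed to plateau. Values are % NPN uptake relative to polymyxin B at 10 mg/L (100%). Three experiments, duplicates.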

Assay [9] has as its system Pseudomonas aeruginosa. Nature of the assay: Antibiofilm activity against Pseudomonas aeruginosa ATCC 27853 assessed as reduction in cell density of biofilm at 4 times MIC after 1 hr by SEM analysis. The assay is classed as functional. Summed up:
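Biofilm imaging: biofilms grown on sterile coverslips in 12-well wells were treated with peptides at 4 × MIC for 1 h, then fixed overnight in 2.5% glutaraldehyde and viewed by SEM. Untreated control. At least three repeats.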

In the next assay the test system is Escherichia coli. In words: microbe, parasite or virus in culture. The note with it: ATCC 25922, 18 h.
For assay [10], the system named is Pseudomonas aeruginosa. In words: Antibacterial activity against Pseudomonas aeruginosa ATCC 27853 after 18 hrs by broth microdilution method. In kind it is functional. Particulars: ATCC 27853, 18 h. Put shortly: as §1
The subject of assay [11] is Pseudomonas aeruginosa. In words: Antibacterial activity against Pseudomonas aeruginosa ATCC 27853 assessed as induction of membrane corrugation at MIC after 1 hr by SEM analysis. In kind it is functional. Put shortly:
(§3)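 For SEM, exponential-phase cells were washed in PBS pH 7.4, set to OD600 0.2 and exposed to 1 × MIC for 60 min at 37 °C. They were fixed in 2.5% glutaraldehyde at 4 °C overnight, dehydrated through graded ethanol and tert-butanol, dried, gold-coated and imaged. Untreated control. At least three repeats, duplicates.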

For assay [12], the system named is Pseudomonas aeruginosa. Nature of the assay: Antibacterial activity against Pseudomonas aeruginosa ATCC 27853 assessed as induction of membrane damage at MIC after 1 hr by TEM analysis. In kind it is functional. Summed up: (§4)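 For TEM, exponential-phase cells were washed in PBS pH 7.4, adjusted to OD600 0.2 and treated at 1 × MIC for 60 min at 37 °C. Fixation was 2.5% glutaraldehyde at 4 °C overnight, then 2% osmium tetroxide for 70 min. Samples went through a graded ethanol series, ethanol/acetone and acetone before imaging. Untreated control.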

Assay [13] relates to Pseudomonas aeruginosa. Nature of the assay: Antibacterial activity against Pseudomonas aeruginosa ATCC 27853 assessed as induction of membrane distortion at MIC after 1 hr by SEM analysis. In kind it is functional. Summed up:
as §3

The subject of assay [14] is Pseudomonas aeruginosa. In words: Antibacterial activity against Pseudomonas aeruginosa ATCC 27853 assessed as induction of membrane damage at MIC after 1 hr by SEM analysis. In kind it is functional. Summed up: as §3
In assay [15] the test system is Pseudomonas aeruginosa. In words: Antibacterial activity against Pseudomonas aeruginosa ATCC 27853 assessed as induction of intracellular content dispersion at MIC after 1 hr by TEM analysis. The assay is classed as functional, cell-based. Put shortly:
as §4

Assay [16] relates to Pseudomonas aeruginosa. In words: Antibacterial activity against Pseudomonas aeruginosa ATCC 27853 assessed as induction of cytoplasmic membrane depolarization after 90 min incubation under dark condition by diSC3-5 dye-based fluorescence analysis. In kind it is functional. Summed up:
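Exponential-phase cells were washed three times in 5 mM HEPES (pH 7.4). diSC3-5 (0.4 µM final) and KCl (0.1 M final) were added, then the cells were incubated 90 min at 37 °C in the dark. Peptide at a range of concentrations was added and fluorescence followed at ex 622/em 670 nm. Three independent experiments, duplicates each.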

The test system of assay [17] is Pseudomonas aeruginosa. Nature of the assay: Antibacterial activity against Pseudomonas aeruginosa ATCC 27853 assessed as induction of membrane integrity disruption at MIC after 15 mins by PI-staining based flow cytometry (reference value: 4.7%).

For the substance H-LRRLRRRWWRRRLRRL-NH2, the MIC against Pseudomonas aeruginosa [1] worked out at 32 µg/mL; against Pseudomonas aeruginosa [3] it was 16 µg/mL; against Pseudomonas aeruginosa [7], 16 µg/mL; against Escherichia coli it was 16 µg/mL; with Pseudomonas aeruginosa [10], 8 µg/mL. Further, the outcome with RAW264.7 [2] and with Pseudomonas aeruginosa [9] was Active. For the same substance, the inhibition result in the assay on RAW264.7 [4], in the assay with RAW264.7 [5] and with RAW264.7 [6] was “Active” in each case. Further, in the assay on Pseudomonas aeruginosa [8], the Activity result was “Dose-dependent effect”.

On to H-LRRLRRRWWWRRRLRRL-NH2, for which the result in the assay on Pseudomonas aeruginosa [11], in the assay with Pseudomonas aeruginosa [12], in the assay with RAW264.7 [2], in the assay on Pseudomonas aeruginosa [13], in the assay on Pseudomonas aeruginosa [14] and in the assay on Pseudomonas aeruginosa [15] was Active. The outcome with Pseudomonas aeruginosa [9] was Active. Also, the MIC with Pseudomonas aeruginosa [1] is 4 µg/mL; against Pseudomonas aeruginosa [3], 8 µg/mL; in the assay on Pseudomonas aeruginosa [7] it was 4 µg/mL; in the assay on Escherichia coli, 4 µg/mL; against Pseudomonas aeruginosa [10] it was 4 µg/mL. In addition, the inhibition result in the assay with RAW264.7 [4], in the assay with RAW264.7 [5] and in the assay on RAW264.7 [6] was “Active” throughout. Besides, the values for the Activity result in the assay on Pseudomonas aeruginosa [16], with Pseudomonas aeruginosa [8] and with Pseudomonas aeruginosa [17] were “Dose-dependent effect”, “Dose-dependent effect” and 99.5%, respectively.
